From the array DNA melting data of Ke et al. (doi:10.1101/2024.01.08.574731)

Tests used:
[1] = folding enthalpy; higher = less favourable; fluorescence melt of hairpins on a sequencing array, two-state fit; settings: sodium 0.088 M
In short: (§1)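 Folding enthalpy and melting temperature come from bootstrapped two-state fits to Cy3 fluorescence of library hairpins carrying annealed Cy3 and quencher oligos on a sequenced MiSeq flow cell. Imaging was done in 50 mM Na-HEPES pH 8.0, 25 mM NaCl, stepping by 2.5 °C up to 60 °C, and signals were normalised to pre-quench Cy3 and to control constructs. Results of four replicates were combined by inverse variance, and fitted temperatures were raised by 9.35 °C to match UV melts.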

[2] = melting temperature; fluorescence melt of hairpins on a sequencing array, two-state fit, raised by 9.35 °C to match UV melts; settings: sodium 0.088 M
In short: as §1

Sequence | folding enthalpy [1] | Tm [2]
GATCCATTATTGGATC ((((((....)))))) | -37.1 kcal/mol | 52.7 °C
GATCCATTGCTGGATC ((((((....)))))) | -36.6 kcal/mol | 50.8 °C
GATCCATTTTGGATC ((((((...)))))) | -33.5 kcal/mol | 53.6 °C
GATCCCAAAGGGATC ((((((...)))))) | -35.4 kcal/mol | 65.5 °C
GATCCCAAAGGGGATC ((((((....)))))) | -31.7 kcal/mol | 57.3 °C
GATCCCAAATGGGATC ((((((....)))))) | -36.4 kcal/mol | 57.7 °C
GATCCCAACAGGGATC ((((((....)))))) | -36 kcal/mol | 62.4 °C
GATCCCAACTGGGATC ((((((....)))))) | -39.5 kcal/mol | 63.4 °C
GATCCCAAGAGGGATC ((((((....)))))) | -33.9 kcal/mol | 60.8 °C
GATCCCAAGCGGGATC ((((((....)))))) | -32.5 kcal/mol | 60.6 °C
GATCCCAATGGGGATC ((((((....)))))) | -33.2 kcal/mol | 60.7 °C
GATCCCACCAGGGATC ((((((....)))))) | -41.8 kcal/mol | 61.4 °C
GATCCCACCGGGATC ((((((...)))))) | -28.9 kcal/mol | 66.7 °C
GATCCCACGCGGGATC ((((((....)))))) | -30.7 kcal/mol | 63.3 °C
GATCCCACGGGGGATC ((((((....)))))) | -35.8 kcal/mol | 61.3 °C
GATCCCAGAAGGGATC ((((((....)))))) | -34.7 kcal/mol | 60.4 °C
GATCCCAGATGGGATC ((((((....)))))) | -34.1 kcal/mol | 57.6 °C
GATCCCATATGGGATC ((((((....)))))) | -35.3 kcal/mol | 61.8 °C
GATCCCATGAGGGATC ((((((....)))))) | -30.3 kcal/mol | 61.4 °C
GATCCCATGGGGATC ((((((...)))))) | -33.2 kcal/mol | 65.8 °C
GATCCCCAAAGGGATC ((((((....)))))) | -33.5 kcal/mol | 59.7 °C
GATCCCCACCGGGATC ((((((....)))))) | -34.7 kcal/mol | 57.3 °C
GATCCCCATGGGATC ((((((...)))))) | -37.5 kcal/mol | 63 °C
GATCCCCCACGGGATC ((((((....)))))) | -35.6 kcal/mol | 58.1 °C

Sequence | folding enthalpy [1] | Tm [2]
GATCCCCCCAGGGATC ((((((....)))))) | -38.1 kcal/mol | 63.3 °C
GATCCCCCCTGGGATC ((((((....)))))) | -39.1 kcal/mol | 58.4 °C
GATCCCCCGAAAGGGATC (((..(((....)))))) | -30.7 kcal/mol | 52.4 °C
GATCCCCCTCGGGATC ((((((....)))))) | -34 kcal/mol | 58.2 °C
GATCCCCGAAGGGATC ((((((....)))))) | -15.6 kcal/mol | 57.1 °C
GATCCCCGCAGGGATC ((((((....)))))) | -18.1 kcal/mol | 62.8 °C
GATCCCCGTAGGGATC ((((((....)))))) | -20.6 kcal/mol | 61.9 °C
GATCCCCGTTGGGATC ((((((....)))))) | -32.3 kcal/mol | 62.2 °C
GATCCCCTCCGGGATC ((((((....)))))) | -36 kcal/mol | 58.4 °C
GATCCCCTCGGGGATC ((((((....)))))) | -32.5 kcal/mol | 67.6 °C
GATCCCCTGCGGGATC ((((((....)))))) | -33.6 kcal/mol | 58.2 °C
GATCCCCTGGGGATC ((((((...)))))) | -32.8 kcal/mol | 64.8 °C
GATCCCGAAAGGGAGATC ((((((....)))..))) | -20.6 kcal/mol | 50.5 °C
GATCCCGAAAGGGCATC ((((((....))).))) | -17 kcal/mol | 42.1 °C
GATCCCGAAAGGGGCATC ((((((....)))..))) | -11.6 kcal/mol | 35.6 °C
GATCCCGACCGGGATC ((((((....)))))) | -37.5 kcal/mol | 66.5 °C
GATCCCGAGGGGATC ((((((...)))))) | -42.5 kcal/mol | 62.6 °C
GATCCCGAGGGGGATC ((((((....)))))) | -35.3 kcal/mol | 59.7 °C
GATCCCGATGGGGATC ((((((....)))))) | -34.8 kcal/mol | 63.3 °C
GATCCCGCAGGGGATC ((((((....)))))) | -15.7 kcal/mol | 65.5 °C
GATCCCGCCCGGGATC ((((((....)))))) | -32.8 kcal/mol | 67.1 °C
GATCCCGCCTGGGATC ((((((....)))))) | -39.1 kcal/mol | 64.9 °C
GATCCCGCGGGGGATC ((((((....)))))) | -31 kcal/mol | 59.9 °C
GATCCCGCTTGGGATC ((((((....)))))) | -46.9 kcal/mol | 59.5 °C

Sequence | folding enthalpy [1] | Tm [2]
GATCCCGGACGGGATC ((((((....)))))) | -34.5 kcal/mol | 68.5 °C
GATCCCGGCGGGATC ((((((...)))))) | -36.5 kcal/mol | 68.2 °C
GATCCCGGCGGGGATC ((((((....)))))) | -47.7 kcal/mol | 61.3 °C
GATCCCGGCTGGGATC ((((((....)))))) | -32 kcal/mol | 60.4 °C
GATCCCGTCGGGATC ((((((...)))))) | -37.7 kcal/mol | 67.2 °C
GATCCCGTGCGGGATC ((((((....)))))) | -35.8 kcal/mol | 66.3 °C
GATCCCGTTCGGGATC ((((((....)))))) | -43.2 kcal/mol | 67.8 °C
GATCCCTAGAGGGATC ((((((....)))))) | -40.2 kcal/mol | 59 °C
GATCCCTAGGGGATC ((((((...)))))) | -35.4 kcal/mol | 61.1 °C
GATCCCTAGGGGGATC ((((((....)))))) | -34.8 kcal/mol | 60.4 °C
GATCCCTCGTGGGATC ((((((....)))))) | -40.2 kcal/mol | 62.2 °C
GATCCCTGCGGGATC ((((((...)))))) | -35.8 kcal/mol | 66.1 °C
GATCCCTGGAGGGATC ((((((....)))))) | -34.4 kcal/mol | 59.4 °C
GATCCCTTCGGGATC ((((((...)))))) | -41.1 kcal/mol | 65.3 °C
GATCCCTTGAGGGATC ((((((....)))))) | -42.9 kcal/mol | 62.4 °C
GATCCGAACCGGATC ((((((...)))))) | -40.2 kcal/mol | 57 °C
GATCCGAAGACGGATC ((((((....)))))) | -37 kcal/mol | 54.7 °C
GATCCGACATCGGATC ((((((....)))))) | -46.8 kcal/mol | 55.8 °C
GATCCGACCTCGGATC ((((((....)))))) | -40.9 kcal/mol | 59.1 °C
GATCCGAGATCGGATC ((((((....)))))) | -42.3 kcal/mol | 56.4 °C
GATCCGAGTGCGGATC ((((((....)))))) | -40.6 kcal/mol | 59.1 °C
GATCCGATACGGATC ((((((...)))))) | -32.7 kcal/mol | 59.6 °C
GATCCGATCCGGATC ((((((...)))))) | -33.7 kcal/mol | 58.5 °C
GATCCGCACACGGATC ((((((....)))))) | -44.5 kcal/mol | 59.9 °C

Sequence | folding enthalpy [1] | Tm [2]
GATCCGCAGCCGGATC ((((((....)))))) | -40.7 kcal/mol | 55.9 °C
GATCCGCATCCGGATC ((((((....)))))) | -38 kcal/mol | 56.6 °C
GATCCGCCGTCGGATC ((((((....)))))) | -40.7 kcal/mol | 56.9 °C
GATCCGCCTTCGGATC ((((((....)))))) | -44.3 kcal/mol | 55.9 °C
GATCCGCGAAAGCGCATC (((.(((....))).))) | -14.1 kcal/mol | 36.5 °C
GATCCGCGCCGGATC ((((((...)))))) | -33.9 kcal/mol | 60 °C
GATCCGCGTCGGATC ((((((...)))))) | -35.6 kcal/mol | 57.3 °C
GATCCGCTACGGATC ((((((...)))))) | -31.7 kcal/mol | 57.2 °C
GATCCGCTCCGGATC ((((((...)))))) | -37.5 kcal/mol | 59.2 °C
GATCCGCTGTCGGATC ((((((....)))))) | -42.1 kcal/mol | 57.8 °C
GATCCGGACGCGGATC ((((((....)))))) | -38 kcal/mol | 59.5 °C
GATCCGGATACGGATC ((((((....)))))) | -38.8 kcal/mol | 67.9 °C
GATCCGGATCGGATC ((((((...)))))) | -35.4 kcal/mol | 55.6 °C
GATCCGGGAAACCGAATC (((.(((....))).))) | -24.5 kcal/mol | 38.2 °C
GATCCGGTCTCGGATC ((((((....)))))) | -26.6 kcal/mol | 58.6 °C
GATCCGTACGCGGATC ((((((....)))))) | -39.5 kcal/mol | 63.5 °C
GATCCGTCACCGGATC ((((((....)))))) | -41.6 kcal/mol | 57.2 °C
GATCCGTCGGCGGATC ((((((....)))))) | -39.3 kcal/mol | 59 °C
GATCCGTGACCGGATC ((((((....)))))) | -44.1 kcal/mol | 56 °C
GATCCGTGCTCGGATC ((((((....)))))) | -43.9 kcal/mol | 59.7 °C
GATCCGTGGTCGGATC ((((((....)))))) | -38.8 kcal/mol | 58.7 °C
GATCCGTGTCGGATC ((((((...)))))) | -34.4 kcal/mol | 60.5 °C
GATCCGTTATCGGATC ((((((....)))))) | -36 kcal/mol | 59.2 °C
GATCCGTTGGCGGATC ((((((....)))))) | -36.5 kcal/mol | 59.6 °C
